Measured values as given in ChEMBL document CHEMBL1255469, “In vitro activity of a new isothiazoloquinolone, ACH-702, against Mycobacterium tuberculosis and other mycobacteria” (2010).
Values after ≈ are worked out from the molar mass of the structure shown.

Assays:
Format in all cases: functional
[1] = test system: Mycobacterium tuberculosis; experiment: Antimicrobial activity against isoniazid and rifampin-susceptible Mycobacterium tuberculosis clinical isolates after 7 days by broth microdilution assay; conditions: 168 h
Method in brief: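 Alamar Blue broth microdilution in 7H9GC broth (Middlebrook 7H9 base, glycerol, Casitone, 10% OADC). Drug stock 1 mg/ml in 100% DMSO, diluted in broth to a final 0.03 to 8 μg/ml. M. tuberculosis H37Rv served as the susceptible-strain control. Isoniazid and rifampin resistance was assigned beforehand by the proportion method.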

[2] = test system: Mycobacterium avium complex sp.; experiment: Antimicrobial activity against Mycobacterium avium complex clinical isolates after 7 days by broth microdilution assay; conditions: 168 h
Method in brief: (§1)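 Slowly growing mycobacteria were identified by phenotype and hsp65 PCR-RFLP. MIC by CLSI broth microdilution in cation-adjusted Mueller-Hinton broth with OADC supplement at a final 10%. Final drug range 0.06 to 16 μg/ml. Read after 7 days at 35°C. S. aureus ATCC 29213 was run as a quality control with each plate lot.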

[3] = test system: Mycolicibacterium fortuitum; experiment: Antimicrobial activity against Mycobacterium fortuitum clinical isolates after 7 days by broth microdilution assay; conditions: 168 h
[4] = test system: Mycobacteroides chelonae; experiment: Antimicrobial activity against Mycobacterium chelonae clinical isolates after 7 days by broth microdilution assay; conditions: 168 h
[5] = test system: Mycobacteroides abscessus; experiment: Antimicrobial activity against Mycobacterium abscessus clinical isolates after 7 days by broth microdilution assay; conditions: 168 h
[6] = test system: Mycobacterium kansasii; experiment: Antimicrobial activity against Mycobacterium kansasii after 7 days by broth microdilution assay; conditions: 168 h; method in brief: as §1
[7] = test system: Mycobacterium gordonae; experiment: Antimicrobial activity against Mycobacterium gordonae after 7 days by broth microdilution assay; conditions: 168 h; method in brief: as §1
[8] = test system: Staphylococcus aureus; experiment: Antimicrobial activity against Staphylococcus aureus ATCC 29213 after 72 hrs by broth microdilution assay; conditions: ATCC 29213, 72 h

`COc1c(N2CC[C@@H](C(C)(C)N)C2)c(F)cc2c(=O)c3c(=O)[nH]sc3n(C3CC3)c12` gave an MIC50 [1] of 0.0625 µg/mL (≈ 0.145 µM), an MIC90 [1] of 0.125 µg/mL (≈ 0.289 µM) and an MIC50 [2] of 0.25 µg/mL (≈ 0.578 µM). It also gave an MIC90 [2] of 4 µg/mL (≈ 9.25 µM), an MIC50 [3] of no more than 0.0625 µg/mL and an MIC90 [3] of no more than 0.0625 µg/mL. It also gave an MIC [4] of 8 µg/mL (≈ 18.5 µM), an MIC [5] of 16 µg/mL (≈ 37 µM) and an MIC [6] of 0.12 µg/mL (≈ 0.277 µM). It also gave an MIC [7] of 0.12 µg/mL (≈ 0.277 µM) and an MIC [8] of no more than 0.06 µg/mL.
